From ChEMBL document CHEMBL1147446, “Antagonists of human CCR5 receptor containing 4-(pyrazolyl)piperidine side chains. Part 3: SAR studies on the benzylpyrazole segment” (Bioorg Med Chem Lett, 2004)

Legend:
[1] = target: T1, Sodium-dependent dopamine transporter (Homo sapiens, UniProt Q01959); assay: (§1) Inhibitory activity against human dopamine transporter at 10 uM
[2] = system: Canis familiaris; assay: […] AUCN in dog ( (dosed as a mixture of five compounds at 0.5 mpk each via iv only); format: ADME, organism-based, Canis lupus familiaris; details: in vivo
[3] = system: HeLa; assay: Antiviral activities in a cell culture HIV-1 infectivity inhibition assay using HeLa cells plus 50% normal human serum; format: functional
[4] = target: T2, D(3) dopamine receptor (Homo sapiens, UniProt P35462); assay: (§2) Inhibitory activity against human dopamine receptor D3 at 10 uM
[5] = In vitro antiviral activity using peripheral blood mononuclear cell (PBMC) HIV-1 spread assay in presence of 50% normal human serum; format: functional
[6] = target: L-type calcium channel, benzothiazepine site (Rattus norvegicus, UniProt P22002+P27732+Q02485); assay: Inhibition of binding to rat L-type Calcium channel benzothiazepine site at 10 uM; format: functional
[7] = target: C-C chemokine receptor type 5 (Homo sapiens, UniProt P51681); assay: Inhibitory concentration for displacement of [125I]-MIP-1 alpha from recombinant human CC chemokine receptor 5 (CCR5) expressed in CHO cell; format: cell-based
Method in brief: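 Competitive binding to CCR5 on CHO cell membranes, read as displacement of [125I]-labeled MIP-1α. IC50 values are means of triplicate determinations. Standard errors were normally <15% within an assay. Assay-to-assay variation was within ±2-fold, judged from a standard compound.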

[8] = system: HeLa; assay: Antiviral activities in a cell culture HIV-1 infectivity inhibition assay using HeLa cells; format: functional; details: Homo sapiens
[9] = target: Sodium-dependent noradrenaline transporter (Homo sapiens) (UniProt P23975); assay: Inhibitory activity against human adrenergic norepinephrine transporter at 10 uM
[10] = In vitro antiviral activity using peripheral blood mononuclear cell (PBMC) HIV-1 spread assay; format: functional; details: Homo sapiens
[11] = Half life in dog (dosed as a mixture of five compounds at 0.5 mpk each via iv only); format: ADME, organism-based, Canis lupus familiaris; details: in vivo
Method in brief: (§3)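 Dogs received a five-compound cassette by iv only, 0.5 mpk of each compound.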

[12] = species: Rattus norvegicus; assay: (§4) Inhibitory activity against rat Na+ channel site 2 at 10 uM
[13] = Plasma clearance in dog (dosed as a mixture of five compounds at 0.5 mpk each via iv only); format: ADME, organism-based, Canis lupus familiaris; details: read-out: Clp; method in brief: as §3
[14] = target: T2, D(3) dopamine receptor; assay: as §2; remark: listed apart in the source
[15] = as §4
[16] = system: Canis familiaris; assay: […] AUCN in dog (dosed as a mixture of five compounds at 0.5 mpk each via iv only); format: ADME, organism-based, Canis lupus familiaris; details: in vivo
[17] = system: Canis familiaris; assay: Oral AUCN in dog (dosed at 0.5 mpk iv ); details: in vivo, 0.5 mg/kg
[18] = in vivo; details: dog
[19] = in vivo; details: dog, plasma, iv, 0.5 mg/kg
[20] = target: Voltage-gated inwardly rectifying potassium channel KCNH2 (Homo sapiens, UniProt Q12809); assay: Binding affinity against hERG Voltage-gated potassium channel subunit Kv11.1
[21] = in vivo; details: rat
[22] = in vivo; details: rat; remark: listed apart in the source
[23] = system: HeLa; assay: Inhibition of HIV-1 infectivity using BAL-1 strain against HeLa cell line was determined; format: functional; details: Homo sapiens
[24] = in vivo; details: rat, plasma
[25] = target: T1, Sodium-dependent dopamine transporter; assay: as §1; remark: listed apart in the source

T1 sequence (Q01959 whole entry): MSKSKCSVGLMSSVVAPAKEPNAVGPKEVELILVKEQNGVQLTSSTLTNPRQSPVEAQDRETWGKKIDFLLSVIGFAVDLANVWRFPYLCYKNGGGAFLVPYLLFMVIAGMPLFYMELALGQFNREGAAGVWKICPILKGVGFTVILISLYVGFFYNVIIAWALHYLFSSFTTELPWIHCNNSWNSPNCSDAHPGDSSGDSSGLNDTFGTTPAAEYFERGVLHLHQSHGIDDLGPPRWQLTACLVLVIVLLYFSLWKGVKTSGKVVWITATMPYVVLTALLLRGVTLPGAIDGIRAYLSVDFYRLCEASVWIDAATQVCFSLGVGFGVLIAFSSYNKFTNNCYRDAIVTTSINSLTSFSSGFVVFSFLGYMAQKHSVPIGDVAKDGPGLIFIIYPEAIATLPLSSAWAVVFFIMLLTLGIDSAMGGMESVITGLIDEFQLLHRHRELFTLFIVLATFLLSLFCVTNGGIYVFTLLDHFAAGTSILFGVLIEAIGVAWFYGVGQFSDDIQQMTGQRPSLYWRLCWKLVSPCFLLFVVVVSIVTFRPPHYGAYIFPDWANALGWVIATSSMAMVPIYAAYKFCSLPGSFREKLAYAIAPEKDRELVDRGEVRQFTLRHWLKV
T2 sequence (P35462 whole entry): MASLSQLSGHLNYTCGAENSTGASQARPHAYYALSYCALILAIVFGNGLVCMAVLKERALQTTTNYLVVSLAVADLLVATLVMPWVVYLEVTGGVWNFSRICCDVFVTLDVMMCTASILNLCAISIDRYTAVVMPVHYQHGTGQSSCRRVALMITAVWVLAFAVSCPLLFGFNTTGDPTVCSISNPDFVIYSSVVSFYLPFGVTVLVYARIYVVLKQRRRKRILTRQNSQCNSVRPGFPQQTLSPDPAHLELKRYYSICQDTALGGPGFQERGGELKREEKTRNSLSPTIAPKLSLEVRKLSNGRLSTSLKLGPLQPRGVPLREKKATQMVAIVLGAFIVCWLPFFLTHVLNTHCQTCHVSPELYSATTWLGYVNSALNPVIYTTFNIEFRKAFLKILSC
Sequence of Sodium-dependent noradrenaline transporter (Homo sapiens) (P23975 whole entry): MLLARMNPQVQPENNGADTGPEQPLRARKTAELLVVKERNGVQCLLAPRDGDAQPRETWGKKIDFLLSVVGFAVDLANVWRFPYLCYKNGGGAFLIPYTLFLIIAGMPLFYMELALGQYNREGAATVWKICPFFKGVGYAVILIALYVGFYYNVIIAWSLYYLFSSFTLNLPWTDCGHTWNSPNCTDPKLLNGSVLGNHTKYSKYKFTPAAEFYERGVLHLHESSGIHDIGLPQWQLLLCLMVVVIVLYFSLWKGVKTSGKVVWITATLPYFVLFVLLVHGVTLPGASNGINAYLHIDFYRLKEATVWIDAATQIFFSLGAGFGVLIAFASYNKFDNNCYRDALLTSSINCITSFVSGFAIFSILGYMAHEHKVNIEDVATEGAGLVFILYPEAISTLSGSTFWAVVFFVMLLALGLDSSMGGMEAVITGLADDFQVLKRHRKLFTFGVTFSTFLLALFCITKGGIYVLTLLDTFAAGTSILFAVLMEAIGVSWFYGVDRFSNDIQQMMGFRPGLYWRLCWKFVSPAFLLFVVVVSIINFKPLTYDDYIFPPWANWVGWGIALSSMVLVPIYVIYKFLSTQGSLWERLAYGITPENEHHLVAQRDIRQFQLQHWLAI
Sequence of C-C chemokine receptor type 5 (P51681 whole entry): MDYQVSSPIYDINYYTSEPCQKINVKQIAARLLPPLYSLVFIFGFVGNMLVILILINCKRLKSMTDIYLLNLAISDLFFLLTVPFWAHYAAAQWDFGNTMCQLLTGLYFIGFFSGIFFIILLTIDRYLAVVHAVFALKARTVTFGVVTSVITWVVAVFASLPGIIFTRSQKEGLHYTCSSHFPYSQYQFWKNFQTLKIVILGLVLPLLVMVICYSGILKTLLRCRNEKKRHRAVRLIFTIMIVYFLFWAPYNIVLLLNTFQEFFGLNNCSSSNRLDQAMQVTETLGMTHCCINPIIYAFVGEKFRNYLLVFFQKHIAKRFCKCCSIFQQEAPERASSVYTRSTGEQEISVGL
Sequence of Voltage-gated inwardly rectifying potassium channel KCNH2 (Q12809 whole entry): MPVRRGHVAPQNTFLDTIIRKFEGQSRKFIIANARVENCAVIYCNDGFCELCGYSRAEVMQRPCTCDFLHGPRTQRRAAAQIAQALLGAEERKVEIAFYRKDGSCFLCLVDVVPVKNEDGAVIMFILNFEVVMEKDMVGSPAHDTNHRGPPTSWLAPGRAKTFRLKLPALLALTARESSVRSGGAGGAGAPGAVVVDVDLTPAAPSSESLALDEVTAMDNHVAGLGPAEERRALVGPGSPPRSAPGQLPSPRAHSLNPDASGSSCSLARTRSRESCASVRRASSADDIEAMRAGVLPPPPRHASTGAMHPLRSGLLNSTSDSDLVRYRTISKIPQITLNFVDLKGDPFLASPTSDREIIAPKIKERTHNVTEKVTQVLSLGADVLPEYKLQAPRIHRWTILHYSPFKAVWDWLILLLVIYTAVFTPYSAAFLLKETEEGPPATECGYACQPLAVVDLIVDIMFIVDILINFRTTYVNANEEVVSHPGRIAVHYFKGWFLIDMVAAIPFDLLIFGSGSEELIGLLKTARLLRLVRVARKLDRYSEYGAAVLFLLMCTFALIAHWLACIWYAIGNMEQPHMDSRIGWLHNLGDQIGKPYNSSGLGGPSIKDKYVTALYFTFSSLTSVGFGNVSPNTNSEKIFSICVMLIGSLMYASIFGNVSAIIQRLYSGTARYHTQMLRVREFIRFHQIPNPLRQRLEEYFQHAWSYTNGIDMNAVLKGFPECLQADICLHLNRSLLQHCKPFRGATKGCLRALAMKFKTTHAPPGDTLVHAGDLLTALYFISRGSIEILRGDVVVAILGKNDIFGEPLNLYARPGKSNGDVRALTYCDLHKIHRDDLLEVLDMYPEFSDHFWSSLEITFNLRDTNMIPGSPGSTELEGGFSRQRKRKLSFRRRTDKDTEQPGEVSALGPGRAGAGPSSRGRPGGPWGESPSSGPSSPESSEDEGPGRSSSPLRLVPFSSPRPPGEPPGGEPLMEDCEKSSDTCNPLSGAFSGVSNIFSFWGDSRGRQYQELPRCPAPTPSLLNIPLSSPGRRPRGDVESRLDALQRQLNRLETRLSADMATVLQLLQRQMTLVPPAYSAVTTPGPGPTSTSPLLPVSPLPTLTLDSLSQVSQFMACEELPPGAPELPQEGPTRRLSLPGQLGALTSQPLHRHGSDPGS

| Structure (SMILES) | IC90 [3] [nM] | inhibition at 10 µM [6] [%] | IC50 [7] [nM] | IC90 [8] [nM] | inhibition [9] [%] | half-life [11] [h] | clearance [13] [mL/min/kg] | bioavailability [21] [%] | half-life [22] [h] | clearance [24] [mL/min/kg] | other results |
| --- | --- | --- | --- | --- | --- | --- | --- | --- | --- | --- | --- |
| CCn1nc(Cc2ccc(S(C)(=O)=O)cc2)cc1C1CCN(C[C@H]2CN([C@@H](C(=O)O)C(C)(C)C)C[C@@H]2c2cccc(F)c2)CC1 | 11 | 15 | 1.6 | < 0.14 | 13 | 0.55 | 108 | – | – | – | inhibition [1]: 36%; AUC N [2]: 0.24 uM hr dose-1; inhibition [4]: 39%; IC95 [5]: 8.1 nM; IC95 [10]: 6.2 nM; inhibition [12]: 7% |
| CCn1nc(Cc2ccc(C#N)cc2)cc1C1CCN(C[C@H]2CN([C@@H](C(=O)O)C(C)(C)C)C[C@@H]2c2cccc(F)c2)CC1 | 3.7 | 1 | 1.3 | < 0.14 | 23 | – | – | – | – | – | inhibition [1]: 17%; IC50 [14]: 4000 nM; inhibition [12]: 44% |
| CC[C@H](C)[C@H](C(=O)O)N1C[C@H](CN2CCC(c3cc(Cc4ccc(OC)c(OC)c4)nn3CC)CC2)[C@@H](c2cccc(F)c2)C1 | 33 | 36 | 1.5 | 0.4 | 15 | – | – | – | – | – | inhibition [1]: -4%; inhibition [4]: 35%; IC50 [15]: 7200 nM |
| CCn1nc(Cc2ccccc2)cc1C1CCN(C[C@H]2CN([C@@H](C(=O)O)C(C)(C)C)C[C@@H]2c2cccc(F)c2)CC1 | 100 | – | – | – | – | 0.75 | 25 | – | – | – | AUC N [16]: 1.2 uM hr dose-1; AUC N [17]: 2.3 µM hr dose-1; half-life [18]: 0.64 h; clearance [19]: 13 mL/min/kg |
| CC[C@H](C)[C@H](C(=O)O)N1C[C@H](CN2CCC(c3cc(Cc4ccccc4)nn3CC)CC2)[C@@H](c2cccc(F)c2)C1 | 100 | – | – | – | – | – | – | 13 | 0.54 | – | Ki [20]: 30000 nM |
| CCn1nc(Cc2ccccc2)cc1C1CCN(C[C@H]2CN([C@@H](C(=O)O)C3CCCCC3)C[C@@H]2c2ccccc2)CC1 | – | – | – | – | – | – | – | – | – | – | IC90 [23]: 0.4 nM |
| CCn1nc(Cc2ccc(C(F)(F)F)cc2)cc1C1CCN(C[C@H]2CN([C@@H](C(=O)O)C(C)(C)C)C[C@@H]2c2cccc(F)c2)CC1 | 33 | – | 0.3 | 0.4 | – | 2.8 | 5.5 | – | – | – | AUC N [16]: 4.9 uM hr dose-1 |
| CCn1nc(Cc2ccc(-c3ccccc3)cc2)cc1C1CCN(C[C@H]2CN([C@@H](C(=O)O)C3CCCCC3)C[C@@H]2c2cccc(F)c2)CC1 | 11 | – | 0.3 | 0.4 | – | – | – | 18 | 1.3 | 5.3 | Ki [20]: 400 nM |
| CCOc1ccc(Cc2cc(C3CCN(C[C@H]4CN([C@@H](C(=O)O)[C@@H](C)CC)C[C@@H]4c4cccc(F)c4)CC3)n(CC)n2)cc1 | 33 | – | 0.6 | < 0.14 | – | – | – | 5.9 | 0.98 | 4.4 | – |
| CCn1nc(Cc2ccc(OC)c(OC)c2)cc1C1CCN(C[C@H]2CN([C@@H](C(=O)O)C(C)(C)C)C[C@@H]2c2cccc(F)c2)CC1 | 11 | -8 | 1.2 | < 0.14 | 3 | 2.1 | 14 | 33 | 1.1 | 2.1 | inhibition [1]: 9%; AUC N [2]: 1.9 uM hr dose-1; inhibition [4]: 44%; IC50 [15]: 3200 nM; IC95 [5]: 31 nM; IC95 [10]: 1.6 nM |
| CCCCOc1ccc(Cc2cc(C3CCN(C[C@H]4CN([C@@H](C(=O)O)[C@@H](C)CC)C[C@@H]4c4cccc(F)c4)CC3)n(CC)n2)cc1 | 11 | – | 1 | 0.4 | – | – | – | 22 | 1.2 | 4.8 | – |
| CC[C@@H](C)[C@H](C(=O)O)N1C[C@H](CN2CCC(c3cc(Cc4ccc(C#N)cc4)nn3CC)CC2)[C@@H](c2cccc(F)c2)C1 | 33 | – | 1.3 | 0.4 | – | – | – | 3.1 | 0.74 | 9.8 | – |
| CCn1nc(Cc2ccc(S(C)(=O)=O)cc2)cc1C1CCN(C[C@H]2CN([C@@H](C(=O)O)C(C)C)C[C@@H]2c2cccc(F)c2)CC1 | 33 | – | 3.5 | 3.7 | – | – | – | 5.4 | 0.38 | 11 | – |
| CCOc1ccc(Cc2cc(C3CCN(C[C@H]4CN([C@@H](C(=O)O)C(C)(C)C)C[C@@H]4c4cccc(F)c4)CC3)n(CC)n2)cc1 | 33 | – | 0.9 | 0.4 | – | 1.8 | 13 | 68 | 1.4 | 1.7 | AUC N [2]: 2.3 uM hr dose-1 |
| CCn1nc(Cc2ccccc2)cc1C1CCN(C[C@H]2CN([C@@H](C(=O)O)C(C)C)C[C@@H]2c2cccc(F)c2)CC1 | 300 | -3 | – | – | 21 | – | – | – | 1.4 | – | inhibition [1]: 15%; inhibition [4]: 45%; inhibition [12]: 32% |
| CC[C@H](C)[C@H](C(=O)O)N1C[C@H](CN2CCC(c3cc(Cc4ccc(OC5CCC5)cc4)nn3CC)CC2)[C@@H](c2cccc(F)c2)C1 | 11 | – | 1.3 | < 0.14 | – | – | – | 68 | 1.2 | 2.7 | – |
| CC[C@H](C)[C@H](C(=O)O)N1C[C@H](CN2CCC(c3cc(Cc4ccc(OC(F)(F)F)cc4)nn3CC)CC2)[C@@H](c2cccc(F)c2)C1 | 33 | 46 | 1.1 | 0.4 | 42 | 3.1 | 3.8 | 41 | 2.3 | 8.8 | AUC N [2]: 6.8 uM hr dose-1; IC50 [14]: 2700 nM; IC50 [25]: 3600 nM; IC50 [15]: 1200 nM; IC95 [5]: 20 nM; IC95 [10]: 2.5 nM |
| CCn1nc(Cc2ccc(C(C)(C)C)cc2)cc1C1CCN(C[C@H]2CN([C@@H](C(=O)O)C(C)(C)C)C[C@@H]2c2cccc(F)c2)CC1 | 33 | – | 0.4 | 0.4 | – | – | – | 77 | 2.5 | 1.1 | – |
